Shown are actives, neighbours in structure and some others; about 1.3% of the full set was active somewhere.
ERp5 inh: ERp5 (human) disulfide isomerase inhibition; ERp5 insulin aggregation, absorbance 650 nm, 90 min; inhibition, % at 9.99 µM; Q15084; 350,000 compounds, 0.05% hits; AID 651711;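 active = mean replicate inhibition above about 25%, with every replicate also reaching it, limit read from the data, passing the limit was not always enough; inconclusive = only one of those two criteria met; inactive = neither criterion met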
SIRT5 block: sirtuin-5 (human) deacylase inhibition | Q9NXA8 | Purified SirT5, succinyl-peptide AMC, trypsin-coupled fluorescence | inhibition, % at 15 µM | 330,000 compounds, 1.1% hits; in the data active = inhibition above about 15%; inconclusive = no clear call, values can overlap the other calls
AF4-AF9 inh: blocks AF4 peptide binding to human AF9. AlphaScreen, biotin-AF4 peptide binding to FLAG-AF9. inhibition, % at 10 µM. 350,000 compounds, 0.47% hits. AID 651704;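 active = every replicate reaching a set inhibition limit, whatever the replicate mean, cut at about 25% in these data; inconclusive = mean inhibition reaches that limit but some replicates miss it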
PDI turbidity: blocks human protein disulfide isomerase activity; PDI insulin aggregation turbidity, A650, 90 min; inhibition, % at 10 µM; 350,000 compounds, 0.052% hits; AID 588391;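 active = mean inhibition across replicates of 30% or more, whatever share of single replicates reach that level; inconclusive = mean inhibition below 30% while every single replicate reaches 30%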
Target sequence (P07237 whole entry, looked up): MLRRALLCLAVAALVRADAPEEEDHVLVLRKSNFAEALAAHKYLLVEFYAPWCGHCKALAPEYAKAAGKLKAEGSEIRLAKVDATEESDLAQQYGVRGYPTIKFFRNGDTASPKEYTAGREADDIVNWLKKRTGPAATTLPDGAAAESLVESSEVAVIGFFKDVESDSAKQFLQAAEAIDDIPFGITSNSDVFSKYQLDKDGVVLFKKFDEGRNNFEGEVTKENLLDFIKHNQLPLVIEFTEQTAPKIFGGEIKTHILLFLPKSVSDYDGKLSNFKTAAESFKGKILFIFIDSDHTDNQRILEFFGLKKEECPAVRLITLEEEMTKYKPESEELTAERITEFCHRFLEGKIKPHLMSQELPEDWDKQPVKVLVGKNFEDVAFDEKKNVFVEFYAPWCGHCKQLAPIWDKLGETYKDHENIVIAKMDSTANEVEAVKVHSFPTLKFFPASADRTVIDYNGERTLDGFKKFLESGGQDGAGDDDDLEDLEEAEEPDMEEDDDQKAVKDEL
FN deposition inh: fibronectin deposition inhibition. AH1F fibroblasts, Alexa488-fibronectin deposition fluorescence, overnight. inhibition, % at 12.6 µM. 350,000 compounds, 0.086% hits. AID 743247;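 active = mean inhibition across replicates of 30% or more, regardless of how many single replicates reach that level; inconclusive = mean under 30% yet at least half of replicates reach 30%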
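Assay system: AH1F fibroblast monolayer, labelled fibronectin deposition. Amount: 10000 cells per well. Also added: labelled fibronectin 24 nM. Compound: single-point pinned compound. Incubation: cell attachment 1 h, compound and FN exposure overnight. Detection: fluorescence after three HBSS washes, excitation 485 nm, emission 525 nm. Read-out: inhibition of fibronectin deposition signal.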
A number is an active result; . = inactive; ? = inconclusive; / = not tested or not shown; ! = a repeat was not active.

SMILES	ERp5 inh	SIRT5 block	AF4-AF9 inh	PDI turbidity	FN deposition inh
COc1ccc(S(=O)(=O)N2CCC3(CC2)CN(C(=O)c2cccnc2)[C@@H](CO)c2c3c3ccc(OC)cc3n2C)cc1	.	20.6	.	/	/
COC1OC2COC(c3ccccc3)OC2C(=O)C1NC(=O)c1ccccc1 (stereo unspecified)	.	.	.	.	.
COc1ccc(NC(=O)CCC(=O)c2ccc(-c3ccccc3)cc2)cc1	/	/	/	.	/
O=c1c(O)c(-c2ccccc2)oc2cc(O)cc(O)c12	.	/	.	/	/
COc1cc(C=NNc2ccc(S(=O)(=O)Nc3ccccc3C(=O)O)cc2[N+](=O)[O-])ccc1O	.	22	.	.	.
COc1ccc(N2CCN(c3nc(=S)n(-c4ccccc4)c(C)c3C(C)=O)CC2)cc1	.	/	/	.	/
COc1ccc(C2c3ccc(O)cc3Oc3ncn(CCCO)c(=N)c32)cc1 (stereo unspecified)	.	.	.	44	.
Cc1sc2ncnc(N3CCC(C(=O)NNC(=O)COc4ccc(Cl)cc4)CC3)c2c1C	.	.	.	.	.
COc1cccc(OC)c1OCCOc1ccc(C(=O)c2ccccc2)cc1	.	17.4	.	.	.
O=C(COC(=O)c1cccs1)Nc1cccc(S(=O)(=O)NC2=NCCCCC2)c1	.	.	.	.	/
C=CCSc1nnc(NC(=O)COc2ccc3ccccc3c2)s1	.	.	.	.	/
COc1ccc(CN(C)C[C@H]2OCCCC[C@@H](C)Oc3ccc(NS(=O)(=O)c4ccc(C)cc4)cc3C(=O)N([C@@H](C)CO)C[C@H]2C)cc1	.	.	.	/	/
CCN(C[C@H]1N[C@@](C)(C(=O)OC)[C@H]2C(=O)N(C)C(=O)[C@@H]12)C(=O)c1ccc(C)cc1	.	.	.	.	.
CCn1c(=O)c(C(=O)CN2CCN(S(=O)(=O)c3ccc(C)cc3C)CC2)c(N)n(Cc2ccccc2)c1=O	.	23	.	.	.
CC(C)[C@@H](C)NC(=O)N(C)C[C@H]1OCc2ccccc2-c2c(n(C)c3ccccc23)C(=O)N([C@@H](C)CO)C[C@H]1C	.	.	.	/	.
COc1ccc(S(=O)(=O)/N=C2/NC(=O)/C(=C/c3ccco3)S2)cc1	.	16	.	.	.
COc1ccccc1OCCNC(=O)c1ccccc1OCc1c(C)noc1C	.	.	.	.	.
CO[C@H]1CN(C)C(=O)c2cc(NS(=O)(=O)c3cccc(F)c3)ccc2OC[C@H](C)N(Cc2cc(F)ccc2F)C[C@@H]1C	.	16.0	.	/	/
COc1cccc(NC(=O)N(C)C[C@H]2Oc3ncc(C4=CCCCC4)cc3C(=O)N([C@H](C)CO)C[C@@H]2C)c1	.	20	.	/	/
COc1ccc2cc3cc(C(=O)N4CCCCCC4)oc3nc2c1	/	/	/	.	/
CCC(=O)Nc1ccc2c(c1)C(=O)N(C)C[C@@H](OC)[C@H](C)CN(Cc1ccccc1F)[C@@H](C)CO2	.	.	30.3	/	.
COC1=C(Nc2ccc(C)cc2)C(=O)c2ccccc2C1=O	.	/	37	.	.
C[C@H]1CN([C@@H](C)CO)C(=O)c2cc(NC(=O)CCN3CCOCC3)ccc2O[C@H]1CN(C)S(C)(=O)=O	.	.	.	/	/
CN(C)c1cccc(/C=C(\C#N)c2ccccc2)c1	.	.	26	.	.
O=C(Nc1ccccc1)N1C[C@@H]2N[C@H](C1)[C@@H]2c1ccc(/C=C/c2ccccc2)cc1	.	.	29	/	.
SMILES	ERp5 inh	SIRT5 block	AF4-AF9 inh	PDI turbidity	FN deposition inh
C[C@@H]1CCCCO[C@H](CN(C)S(=O)(=O)c2ccc(Cl)cc2)[C@H](C)CN([C@@H](C)CO)C(=O)c2cc(N(C)C)ccc2O1	.	20.6	.	/	/
O=C(NC1CCCC1)N1CCCCN2[C@@H](CO)[C@H](c3ccc(/C=C/c4ccccc4)cc3)[C@@H]2C1	.	.	.	/	/
COC(=O)c1sc(-c2ccccc2)cc1NC(=O)C1CC1	.	.	.	.	.
CO[C@H]1/C=C/O[C@@]2(C)Oc3c(C)c(O)c4c(O)c(c(C=NN5CCN(C)CC5)c(O)c4c3C2=O)NC(=O)/C(C)=C\C=C\[C@H](C)[C@H](O)[C@@H](C)[C@@H](O)[C@@H](C)[C@H](OC(C)=O)[C@@H]1C	.	.	31.2	.	.
CCOc1ccc(C(=O)NCC2CCCN2S(=O)(=O)c2cccs2)cc1 (stereo unspecified)	.	.	.	.	.
COc1ccc2oc(=N)c(C(=O)NCc3ccccc3)cc2c1	.	20	.	.	.
COc1ccc(OC)c(S(=O)(=O)Oc2ccc(N)c3ccccc23)c1	.	15	.	.	.
COc1cccc([C@@H]2CC=C(C(=O)O)CN2S(=O)(=O)c2ccc(C)cc2)c1	.	/	.	.	.
CCOC(=O)c1ccc(NC(=O)Cn2ncc(Cl)c(Cl)c2=O)cc1	.	.	.	.	32
C[C@H]1CN([C@@H](C)CO)C(=O)c2cc(C#CC3CCCCC3)cnc2O[C@@H]1CN(C)S(=O)(=O)c1cccc(F)c1	.	27	32	/	.
COc1cccc(-c2cccc(NC(=O)C3CCN(CCCn4cccn4)CC3)c2)c1	.	/	.	.	.
C[C@@H]1CCCCO[C@@H](CN(C)C(=O)C2CCCCC2)[C@H](C)CN([C@@H](C)CO)C(=O)c2cc(NC(=O)c3ccncc3)ccc2O1	.	17	.	/	/
CCOC(=O)Cc1nnn(CC(=O)OCC)n1	/	/	/	.	/
CC(C)(C)c1cc(C(=O)Nc2cccc3ccccc23)ccn1	/	/	/	.	.
CS(=O)(=O)c1sc(C#N)c2c1C(=O)CC(c1ccccc1)C2 (stereo unspecified)	.	.	/	.	37.1
O=C(NCCS(=O)(=O)N1CCN(c2ccc(F)cc2)CC1)c1ccc(Br)o1	/	.	.	.	34
COc1ccc(S(=O)(=O)N2CCOCC2)cc1NC(=O)c1cc2c(s1)CCCC2	/	/	/	.	.
COc1ccc(C(=O)Oc2cc3c4c(c2)C(C)=CC(C)(C)N4C(=O)C3=O)cc1OC	/	/	/	.	.
C[C@H](CO)N1C[C@H](C)[C@@H](CN(C)S(C)(=O)=O)Oc2ccc(NC(=O)CCN3CCOCC3)cc2C1=O	.	23!	.	.	.
S=C(Nc1cccc(Cl)c1Cl)N1CCC2(CC1)OCCO2	.	.	.	.	.
Cc1nn(CC(=O)NCCCN2CCC(Cc3ccccc3)CC2)c(=O)c2cc(-c3ccccc3)nn12	.	25.1	.	.	.
Cc1ccccc1OCCNc1cc(N2CC(C)NC(C)C2)ccc1[N+](=O)[O-] (stereo unspecified)	.	.	38.0	/	.
CN1CCCN(c2cc(-c3ccc4ccccc4c3)nc3ccnn23)CC1	.	.	.	.	.
O=[N+]([O-])c1cccc(S(=O)(=O)N2CCN(S(=O)(=O)N3CCOCC3)CC2)c1	.	16	.	.	.
N#CCCN(C(=O)COC(=O)CCN=C1NS(=O)(=O)c2ccccc21)c1ccc(F)cc1	.	.	.	.	.
SMILES	ERp5 inh	SIRT5 block	AF4-AF9 inh	PDI turbidity	FN deposition inh
Cc1nn(Cc2ccccc2)c(Cl)c1C(=O)OCc1nnc(-c2ccc(Cl)cc2)o1	/	/	/	.	/
COc1cc(CN2CCC(C(=O)N3CCC(C)CC3)CC2)cc(Br)c1O	/	/	/	.	.
Cc1ccc(OCc2n[nH]c(=S)n2-c2ccccc2)cc1C	.	/	.	.	.
CCCCN(C=O)c1c(CC)nc2ccc(C(=O)N3CCCCC3)cn12	.	44	.	.	.
Cc1nc2c(-c3ccc(Cl)cc3)c(C)[nH]n2c(=O)c1Cc1ccccc1	.	17	.	.	.
C[C@H](CO)N1C[C@H](C)[C@H](CN(C)C(=O)Nc2ccccc2)Oc2ccc(NC(=O)CCN3CCOCC3)cc2C1=O	.	.	.	/	/

High-throughput results as filed in PubChem.
